The values that follow come from PubChem BioAssay AID492951 (Molecular Libraries Program, Specialized Chemistry Center, …, 2010).

Unmarked numbers belong to inactive results. Calls of active or inactive are those of the source.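 Rule for the calls: active = inhibition above 10%; inactive = the rest.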

As a reminder, the inhibition is the change of the read-out against control, counted positive when it falls.

Sequence of Hexokinase-4 (Homo sapiens) (P35557 whole entry, looked up): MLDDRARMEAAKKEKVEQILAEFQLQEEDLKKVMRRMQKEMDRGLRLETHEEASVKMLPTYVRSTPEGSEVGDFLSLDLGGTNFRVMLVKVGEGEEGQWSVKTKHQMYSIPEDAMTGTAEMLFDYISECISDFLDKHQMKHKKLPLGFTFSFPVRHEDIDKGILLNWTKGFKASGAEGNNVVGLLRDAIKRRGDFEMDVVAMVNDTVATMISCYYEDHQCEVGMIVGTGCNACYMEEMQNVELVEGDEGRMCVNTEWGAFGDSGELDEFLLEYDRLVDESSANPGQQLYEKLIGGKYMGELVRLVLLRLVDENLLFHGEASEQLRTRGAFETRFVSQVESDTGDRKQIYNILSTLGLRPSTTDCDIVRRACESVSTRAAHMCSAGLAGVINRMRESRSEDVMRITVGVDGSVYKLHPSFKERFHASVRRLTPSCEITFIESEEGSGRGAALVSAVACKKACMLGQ

The target of the assay is Hexokinase-4 (Homo sapiens) (UniProt P35557). The experiment in a line: hGlck enzyme activity off-target inhibitors – biochemical, recombinant hGlck, counter-screen for TbHK1 inhibitor project (AID 492951). The conditions noted are these: G6PDH-coupled NADH absorbance 340 nm, at 10 µM; active compounds read high. In outline:
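Material: Recombinant human glucokinase, G6PDH-coupled | Medium: TEA buffer pH 7.9 with 3.3 mM MgCl2, 0.75 mM NAD+ | Also added: 20 mM glucose as reaction starter, plus 1 mM ATP | Compound dosing: One dose, 10 µM final | Schedule: 10 min preincubation at room temperature | Measured by: A340 of NADH | Repeats: Three replicates per compound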
(In general: Counterscreens check selectivity or assay interference.)
As for `COc1ccc(C(=O)Nc2ccccc2C(=O)O)cc1Cl`, the inhibition was 11.9% (active).

`COc1ccc(C(=O)Nc2cc(Cl)ccc2C(N)=O)cc1`: the inhibition was 17.9% (active).

On to `O=c1c2cc([N+](=O)[O-])ccc2sn1-c1ccccc1`, for which the inhibition is 11.4% (active).

For `Cc1ccc(-n2sc3cc(F)ccc3c2=O)c(C)c1`, the inhibition is 55.6% (active).

As to `COc1ccc(C(=O)Nc2cc(-c3ccccc3)ccc2C(=O)O)cc1`, the outcome was inactive.

On to `O=C(Nc1cc(Cl)ccc1C(=O)O)c1ccc(C(F)(F)F)cc1`, for which the result was inactive.

On to `O=c1c2cc(C(F)(F)F)ccc2sn1-c1ccccc1`, for which the inhibition was 45.7% (active).

Regarding `Cc1ccc(C(=O)Nc2cc(Cl)ccc2C(=O)O)cc1`, the outcome was inactive.

As for `CC(C)c1ccc(C(=O)Nc2cc(Cl)ccc2C(=O)O)cc1`, the outcome was inactive.

With `COc1ccc(C(=O)Nc2cc(Cl)ccc2-c2noc(=O)[nH]2)cc1`, the inhibition was 30.1% (active).

With `COc1ccc(C(=O)Nc2cc(I)ccc2C(=O)O)cc1`, the result was inactive.

Take `CC(C)(C)c1ccc(C(=O)Nc2cc(Cl)ccc2-c2nn[nH]n2)cc1`: the inhibition was 28.4% (active).

As for `O=C(c1ccccc1)n1sc2ccccc2c1=O`, the outcome was inactive.

As for `O=C1c2ccccc2S(=O)N1c1cccc(F)c1` (stereo not drawn), the inhibition was 8.84%.

Consider `COC(=O)c1ccc(Cl)cc1NS(=O)(=O)c1ccc(OC)cc1`, for which the result was inactive.

In the case of `O=C(Cn1sc2ccccc2c1=O)Nc1cccc(F)c1`, the inhibition was 14.3% (active).

As for `Cn1c2ccccc2c(=O)n1-c1ccccc1`, the outcome was inactive.

Turning to `COc1ccc(C(=O)N(C)c2cc(Cl)ccc2C(=O)O)cc1`, the inhibition was 6.7%.

In the case of `O=C(Cn1sc2ccccc2c1=O)Nc1ccc(Cl)cc1`, the result was inactive.

As for `COc1ccc(C(=O)Nc2cc(OC)ccc2C(=O)O)cc1`, the inhibition is 6.9%.

On to `CCCCCC(=O)Nc1cc(Cl)ccc1C(=O)O`, for which the result was inactive.

For `Cn1sc2ccccc2c1=O`, the outcome was inactive.

Take `O=C(Cn1sc2ccccc2c1=O)Nc1cccc(Br)c1`: the inhibition is 22.2% (active).

For the compound `COc1ccc(C(=O)Nc2ccc(Cl)cc2C(=O)O)cc1`, the result was inactive.

`COc1ccc(C(=O)Nc2cc(F)ccc2C(=O)O)cc1`: the outcome was inactive.

For the compound `O=C(Nc1cc(Cl)ccc1C(=O)O)c1ccc(C2CCC2)cc1`, the inhibition is 35.4% (active).

Turning to `CCc1ccc(C(=O)Nc2cc(Cl)ccc2C(=O)O)cc1`, the result was inactive.

With `O=c1c2cc(N3CCOCC3)ccc2sn1-c1ccccc1`, the outcome was inactive.

As for `COc1cc(C(=O)Nc2cc(Cl)ccc2C(=O)O)cc(OC)c1OC`, the result was inactive.

For the compound `OB1OCc2cc(C(F)(F)F)ccc21`, the result was inactive.

Regarding `O=C(Nc1ccccc1)c1cc(F)ccc1S`, the inhibition was 3.6%.

For the compound `COc1ccc(NC(=O)c2ccc(Cl)cc2C(=O)O)cc1`, the outcome was inactive.

Consider `O=C(Cn1sc2ccccc2c1=O)NCc1ccccc1`, for which the result was inactive.

Regarding `COc1ccc(C(=O)Nc2cc(Cl)c(C)cc2C(=O)O)cc1`, the inhibition was 17.6% (active).

As for `COc1ccc(C(=O)Nc2cc(Cl)ccc2C(=O)O)cc1OC`, the inhibition was 20.1% (active).

With `CC1(c2ccc(C(=O)Nc3cc(Cl)ccc3C(=O)O)cc2)CC1`, the outcome was inactive.

In the case of `O=c1c2cc(F)ccc2sn1-c1ccccc1Cl`, the inhibition was 14.4% (active).

As to `O=c1c2ccc(F)cc2sn1-c1ccccc1`, the inhibition was 37.8% (active).
